Structures are written as SMILES. The source made the active and inactive calls. No cut-off for these calls is given here.

In assay [1] the test system is Mus musculus. The assay can be described thus: Antiinflammatory activity in LPS-induced C57BL/6 mouse model of acute lung injury assessed as reduction in IL12 mRNA level at 10 mg/kg, iv pretreated for 15 mins followed by LPS stimulation and measured after 6 hrs by SYBR green staining-based qRT-PCR analysis. In kind it is functional, organism-based. An outline of the steps:
(§1)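 Total lung RNA extracted, with DNase I removal of residual DNA. Quantitative PCR with mouse gene primers; each gene normalized to β-actin. C57BL/6 mice given compound iv 15 min before intraperitoneal LPS (20 mg/kg) and killed at 6 h.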
Background: In qPCR the cycle at which signal appears reflects the starting amount.

Assay [2] has as its system Mus musculus. Description: Antiinflammatory activity in LPS-induced C57BL/6 mouse model of acute lung injury assessed as reduction in IL33 mRNA level at 10 mg/kg, iv pretreated for 15 mins followed by LPS stimulation and measured after 6 hrs by SYBR green staining-based qRT-PCR analysis. In kind it is functional, organism-based. An outline of the steps: as §1
For assay [3], the target named is Atypical kinase COQ8A, mitochondrial (Homo sapiens) (UniProt Q8NI60). The assay can be described thus: Inhibition of wild-type human […] length ADCK3 (M280 to Q647 residues) expressed in bacterial expression system at 1 uM by Kinomescan method. An outline of the steps: (§2)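 KINOMEscan competition binding screen at 1 μM compound. Results reported as % of control = (test − positive control)/(DMSO negative control − positive control) × 100, where lower values mean stronger hits.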

In assay [4] the target is ALK tyrosine kinase receptor (Homo sapiens) (UniProt Q9UM73). Description: Inhibition of wild-type human partial length ALK (I1088 to E1409 residues) expressed in mammalian expression system at 1 uM by Kinomescan method. An outline of the steps: (§3)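 Binding-competition screen on the KINOMEscan platform, run by the provider, with the test compound at 1 μM. Readout is percent of control: (test signal − positive control signal)/(negative control signal − positive control signal) × 100. The DMSO negative control is set as 100% Ctrl and a control compound as 0% Ctrl. Lower values mean stronger hits.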

The target of assay [5] is Cyclin-dependent kinase 19 (Homo sapiens) (UniProt Q9BWU1). Description: Inhibition of wild-type human partial length CDK11 (M1 to N360 residues) expressed in bacterial expression system at 1 uM by Kinomescan method. In a few lines: as §3
Assay [6] deals with Macrophage colony-stimulating factor 1 receptor (Homo sapiens) (UniProt P07333). Description: Inhibition of wild-type human partial length CSF1R (I564 to S939 residues) expressed in bacterial expression system at 1 uM by Kinomescan method. An outline of the steps: as §3
Assay [7] has as its target Serine/threonine-protein kinase DCLK1 (Homo sapiens) (UniProt O15075). Description: Inhibition of wild-type human partial length DCAMKL1 (L270 to A662 residues) expressed in mammalian expression system at 1 uM by Kinomescan method. An outline of the steps: as §3
Assay [8] deals with Epidermal growth factor receptor (Homo sapiens), P00533 [L858R]. The assay can be described thus: Inhibition of human partial length EGFR L858R mutant (R669 to V1011 residues) expressed in bacterial expression system at 1 uM by Kinomescan method. In a few lines:
(§4)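 KINOMEscan competition binding panel (98 kinases) run by the provider, compound screened once at 1 μM. Read-out is percent of control: [(test signal − positive control signal)/(negative control signal − positive control signal)] × 100. DMSO negative control sets 100% Ctrl and a control compound sets 0% Ctrl; lower values mean stronger hits.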

The target of assay [9] is Mitogen-activated protein kinase 3 (Homo sapiens) (UniProt P27361). The assay can be described thus: Inhibition of wild-type human full length ERK1 (M1 to P379 residues) expressed in bacterial expression system at 1 uM by Kinomescan method. An outline of the steps: as §2
In assay [10] the target is Focal adhesion kinase 1 (Homo sapiens) (UniProt Q05397). Description: Inhibition of wild-type human partial length FAK (D402 to R696 residues) expressed in bacterial expression system at 1 uM by Kinomescan method. An outline of the steps:
as §3

Assay [11] deals with Tyrosine-protein kinase JAK2 (Homo sapiens) (UniProt O60674). The assay can be described thus: Inhibition of wild-type human partial length JAK2 JH1 catalytic domain (A829 to G1132 residues) expressed in mammalian expression system at 1 uM by Kinomescan method. An outline of the steps:
as §3

Assay [12] deals with Mast/stem cell growth factor receptor Kit (Homo sapiens), P10721 [D816V]. The assay can be described thus: Inhibition of human partial length KIT D816V mutant (I571 to D952 residues) expressed in bacterial expression system at 1 uM by Kinomescan method. An outline of the steps:
as §4

For assay [13], the target named is MAP/microtubule affinity-regulating kinase 3 (Homo sapiens) (UniProt P27448). Description: Inhibition of wild-type human full length MARK3 (M1 to L729 residues) expressed in bacterial expression system at 1 uM by Kinomescan method. An outline of the steps:
as §2

The target in assay [14] is Mitogen-activated protein kinase kinase kinase 9 (Homo sapiens) (UniProt P80192). Description: Inhibition of wild-type human partial length MLK1 (V88 to W426 residues) expressed in bacterial expression system at 1 uM by Kinomescan method. In a few lines: as §3
Assay [15] concerns the target Serine/threonine-protein kinase PAK 2 (Homo sapiens) (UniProt Q13177). The assay can be described thus: Inhibition of wild-type human partial length PAK2 (P151 to R525 residues) expressed in bacterial expression system at 1 uM by Kinomescan method. In a few lines:
as §3

Assay [16] concerns the target Platelet-derived growth factor receptor alpha (Homo sapiens) (UniProt P16234). Description: Inhibition of wild-type human partial length PDGFRA (V575 to D1002 residues) expressed in mammalian expression system at 1 uM by Kinomescan method. In a few lines: as §3
Assay [17] deals with Serine/threonine-protein kinase PLK1 (Homo sapiens) (UniProt P53350). Description: Inhibition of wild-type human partial length PLK1 (A33 to F325 residues) expressed in mammalian expression system at 1 uM by Kinomescan method. An outline of the steps: as §3
Assay [18] addresses Ribosomal protein S6 kinase alpha-3 (Homo sapiens) (UniProt P51812). Description: Inhibition of wild-type human partial length N-terminal RSK2 kinase domain 1 (M1 to D394 residues) expressed in mammalian expression system at 1 uM by Kinomescan method. In a few lines: as §3
Assay [19] has as its target SRSF protein kinase 3 (Homo sapiens) (UniProt Q9UPE1). The assay can be described thus: Inhibition of wild-type human partial length SRPK3 (P41 to P567 residues) expressed in bacterial expression system at 1 uM by Kinomescan method. In a few lines: (§5)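 Single-concentration screen at 1 μM on the KINOMEscan panel (98 kinases), run by the platform provider. Results are given as percent of control: % Ctrl = [(test signal − positive control signal)/(negative control signal − positive control signal)] × 100. DMSO serves as negative control (100% Ctrl) and a control compound as positive control (0% Ctrl). Lower values mean stronger binding hits.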

Assay [20] addresses High affinity nerve growth factor receptor (Homo sapiens) (UniProt P04629). Description: Inhibition of wild-type human partial length TRKA (G475 to G790 residues) expressed in mammalian expression system at 1 uM by Kinomescan method. An outline of the steps: as §5
Assay [21] deals with Testis-specific serine/threonine-protein kinase 1 (Homo sapiens) (UniProt Q9BXA7). The assay can be described thus: Inhibition of wild-type human full length TSSK1B (M1 to Q367 residues) expressed in bacterial expression system at 1 uM by Kinomescan method. An outline of the steps:
as §2

Focal adhesion kinase 1 (Homo sapiens), sequence (Q05397 2-1052 limits assumed): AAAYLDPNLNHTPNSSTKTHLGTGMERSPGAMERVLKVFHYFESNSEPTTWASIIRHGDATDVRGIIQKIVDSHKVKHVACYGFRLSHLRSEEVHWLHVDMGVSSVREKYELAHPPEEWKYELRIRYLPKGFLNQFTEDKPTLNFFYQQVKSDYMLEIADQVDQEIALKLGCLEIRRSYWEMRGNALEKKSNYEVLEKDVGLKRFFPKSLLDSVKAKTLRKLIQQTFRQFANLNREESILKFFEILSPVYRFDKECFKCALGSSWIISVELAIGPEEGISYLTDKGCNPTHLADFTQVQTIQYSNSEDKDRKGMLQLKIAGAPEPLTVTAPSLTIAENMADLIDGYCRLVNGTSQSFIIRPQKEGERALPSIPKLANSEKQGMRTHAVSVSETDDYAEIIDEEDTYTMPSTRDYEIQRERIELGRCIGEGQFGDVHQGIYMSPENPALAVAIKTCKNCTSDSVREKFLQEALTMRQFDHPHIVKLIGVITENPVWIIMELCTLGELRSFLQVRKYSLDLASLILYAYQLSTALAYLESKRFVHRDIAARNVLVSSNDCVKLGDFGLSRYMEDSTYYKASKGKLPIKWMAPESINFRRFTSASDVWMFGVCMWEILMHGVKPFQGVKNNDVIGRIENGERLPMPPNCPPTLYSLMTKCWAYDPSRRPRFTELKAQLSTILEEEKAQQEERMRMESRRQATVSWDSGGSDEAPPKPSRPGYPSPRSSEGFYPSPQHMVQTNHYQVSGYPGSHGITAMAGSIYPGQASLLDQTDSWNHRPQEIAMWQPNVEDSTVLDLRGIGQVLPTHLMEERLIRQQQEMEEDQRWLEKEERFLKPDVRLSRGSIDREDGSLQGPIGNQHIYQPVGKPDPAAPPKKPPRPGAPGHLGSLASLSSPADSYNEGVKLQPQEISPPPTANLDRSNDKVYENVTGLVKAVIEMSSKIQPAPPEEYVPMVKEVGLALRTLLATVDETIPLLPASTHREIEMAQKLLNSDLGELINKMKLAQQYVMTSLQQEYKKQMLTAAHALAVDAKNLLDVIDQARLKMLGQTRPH
SRSF protein kinase 3 (Homo sapiens), sequence (Q9UPE1 whole entry, the tested form may be a part): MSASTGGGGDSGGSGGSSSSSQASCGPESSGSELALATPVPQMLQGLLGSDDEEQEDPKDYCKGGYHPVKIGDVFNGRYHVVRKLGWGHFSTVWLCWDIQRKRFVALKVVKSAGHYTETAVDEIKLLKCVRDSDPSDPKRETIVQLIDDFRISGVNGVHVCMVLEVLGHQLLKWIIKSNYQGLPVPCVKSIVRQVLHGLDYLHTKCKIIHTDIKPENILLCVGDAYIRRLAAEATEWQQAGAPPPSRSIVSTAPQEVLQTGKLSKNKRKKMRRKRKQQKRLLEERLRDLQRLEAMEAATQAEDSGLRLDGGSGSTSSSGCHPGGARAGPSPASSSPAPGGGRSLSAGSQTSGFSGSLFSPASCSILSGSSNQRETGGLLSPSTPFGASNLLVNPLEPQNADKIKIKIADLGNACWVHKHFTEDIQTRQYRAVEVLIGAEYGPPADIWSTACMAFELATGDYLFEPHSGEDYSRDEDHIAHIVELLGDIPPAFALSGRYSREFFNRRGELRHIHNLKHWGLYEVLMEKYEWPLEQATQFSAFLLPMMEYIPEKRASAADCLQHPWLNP
ALK tyrosine kinase receptor (Homo sapiens), sequence (Q9UM73 19-1620 limits assumed): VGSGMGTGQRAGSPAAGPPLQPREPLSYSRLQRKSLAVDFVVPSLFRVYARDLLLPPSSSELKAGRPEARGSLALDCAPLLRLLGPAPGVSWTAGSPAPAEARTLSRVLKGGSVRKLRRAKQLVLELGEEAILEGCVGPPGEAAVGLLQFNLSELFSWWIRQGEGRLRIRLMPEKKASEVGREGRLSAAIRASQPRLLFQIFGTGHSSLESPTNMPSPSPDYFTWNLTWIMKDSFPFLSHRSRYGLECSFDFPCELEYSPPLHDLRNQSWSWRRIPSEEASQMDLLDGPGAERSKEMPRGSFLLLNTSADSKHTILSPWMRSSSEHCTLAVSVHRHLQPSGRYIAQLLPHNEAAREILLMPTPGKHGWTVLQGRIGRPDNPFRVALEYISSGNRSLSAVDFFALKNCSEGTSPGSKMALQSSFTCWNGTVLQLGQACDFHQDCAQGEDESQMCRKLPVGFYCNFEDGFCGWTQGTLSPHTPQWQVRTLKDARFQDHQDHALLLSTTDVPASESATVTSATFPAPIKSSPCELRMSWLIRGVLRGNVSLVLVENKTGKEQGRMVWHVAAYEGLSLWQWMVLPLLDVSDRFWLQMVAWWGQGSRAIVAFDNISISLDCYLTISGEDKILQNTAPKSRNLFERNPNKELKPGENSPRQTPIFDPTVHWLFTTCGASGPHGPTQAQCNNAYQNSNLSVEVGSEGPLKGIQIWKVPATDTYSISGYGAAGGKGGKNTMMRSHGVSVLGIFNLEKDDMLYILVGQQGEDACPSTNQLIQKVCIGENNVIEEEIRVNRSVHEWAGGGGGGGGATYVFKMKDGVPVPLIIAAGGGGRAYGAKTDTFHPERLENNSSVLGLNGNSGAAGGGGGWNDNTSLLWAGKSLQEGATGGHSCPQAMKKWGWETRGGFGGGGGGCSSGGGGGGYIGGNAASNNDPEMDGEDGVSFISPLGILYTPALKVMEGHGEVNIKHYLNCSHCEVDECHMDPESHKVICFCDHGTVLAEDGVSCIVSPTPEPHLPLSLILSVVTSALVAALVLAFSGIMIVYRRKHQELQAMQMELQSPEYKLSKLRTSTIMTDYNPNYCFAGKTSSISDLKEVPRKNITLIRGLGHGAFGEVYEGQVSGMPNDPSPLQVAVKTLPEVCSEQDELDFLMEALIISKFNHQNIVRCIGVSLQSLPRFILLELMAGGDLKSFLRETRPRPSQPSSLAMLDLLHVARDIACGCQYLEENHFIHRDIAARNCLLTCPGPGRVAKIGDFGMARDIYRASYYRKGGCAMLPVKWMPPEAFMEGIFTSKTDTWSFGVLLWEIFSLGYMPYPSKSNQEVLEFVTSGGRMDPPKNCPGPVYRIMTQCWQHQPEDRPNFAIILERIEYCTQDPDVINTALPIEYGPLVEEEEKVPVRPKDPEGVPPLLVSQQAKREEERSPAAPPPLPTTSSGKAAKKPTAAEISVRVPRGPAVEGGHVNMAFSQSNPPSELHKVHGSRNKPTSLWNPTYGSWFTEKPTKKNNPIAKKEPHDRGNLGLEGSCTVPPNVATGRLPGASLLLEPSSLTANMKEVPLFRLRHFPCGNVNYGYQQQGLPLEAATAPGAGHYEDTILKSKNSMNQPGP
Platelet-derived growth factor receptor alpha (Homo sapiens), sequence (P16234 whole entry, the tested form may be a part): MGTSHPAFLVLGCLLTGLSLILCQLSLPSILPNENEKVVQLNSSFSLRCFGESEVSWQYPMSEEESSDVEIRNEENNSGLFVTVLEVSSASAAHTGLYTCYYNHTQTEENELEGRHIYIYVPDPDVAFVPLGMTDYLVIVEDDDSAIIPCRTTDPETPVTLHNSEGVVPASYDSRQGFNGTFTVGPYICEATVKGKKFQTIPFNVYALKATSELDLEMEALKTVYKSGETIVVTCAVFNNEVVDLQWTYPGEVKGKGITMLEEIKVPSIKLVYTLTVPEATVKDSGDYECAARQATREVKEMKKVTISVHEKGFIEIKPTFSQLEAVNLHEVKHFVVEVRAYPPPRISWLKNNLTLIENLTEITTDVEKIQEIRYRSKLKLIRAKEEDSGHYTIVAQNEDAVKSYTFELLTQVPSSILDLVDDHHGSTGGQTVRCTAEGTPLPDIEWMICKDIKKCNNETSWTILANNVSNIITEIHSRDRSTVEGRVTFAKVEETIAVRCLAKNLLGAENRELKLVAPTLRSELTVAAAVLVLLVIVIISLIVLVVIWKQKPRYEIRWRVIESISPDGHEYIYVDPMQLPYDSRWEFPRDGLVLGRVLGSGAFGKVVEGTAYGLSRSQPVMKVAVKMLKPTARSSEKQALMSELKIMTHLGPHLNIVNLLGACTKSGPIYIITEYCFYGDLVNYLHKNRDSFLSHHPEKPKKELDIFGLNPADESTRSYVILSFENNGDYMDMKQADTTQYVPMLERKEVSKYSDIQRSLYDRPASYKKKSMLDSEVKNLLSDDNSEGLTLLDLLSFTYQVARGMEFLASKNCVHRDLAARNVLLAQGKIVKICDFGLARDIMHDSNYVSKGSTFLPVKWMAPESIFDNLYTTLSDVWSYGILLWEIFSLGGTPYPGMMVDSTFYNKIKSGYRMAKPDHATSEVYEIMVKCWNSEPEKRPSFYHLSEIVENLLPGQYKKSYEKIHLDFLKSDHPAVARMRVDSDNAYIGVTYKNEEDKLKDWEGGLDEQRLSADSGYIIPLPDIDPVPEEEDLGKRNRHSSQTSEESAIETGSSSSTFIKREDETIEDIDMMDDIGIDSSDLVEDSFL
High affinity nerve growth factor receptor (Homo sapiens), sequence (P04629 33-796 limits assumed): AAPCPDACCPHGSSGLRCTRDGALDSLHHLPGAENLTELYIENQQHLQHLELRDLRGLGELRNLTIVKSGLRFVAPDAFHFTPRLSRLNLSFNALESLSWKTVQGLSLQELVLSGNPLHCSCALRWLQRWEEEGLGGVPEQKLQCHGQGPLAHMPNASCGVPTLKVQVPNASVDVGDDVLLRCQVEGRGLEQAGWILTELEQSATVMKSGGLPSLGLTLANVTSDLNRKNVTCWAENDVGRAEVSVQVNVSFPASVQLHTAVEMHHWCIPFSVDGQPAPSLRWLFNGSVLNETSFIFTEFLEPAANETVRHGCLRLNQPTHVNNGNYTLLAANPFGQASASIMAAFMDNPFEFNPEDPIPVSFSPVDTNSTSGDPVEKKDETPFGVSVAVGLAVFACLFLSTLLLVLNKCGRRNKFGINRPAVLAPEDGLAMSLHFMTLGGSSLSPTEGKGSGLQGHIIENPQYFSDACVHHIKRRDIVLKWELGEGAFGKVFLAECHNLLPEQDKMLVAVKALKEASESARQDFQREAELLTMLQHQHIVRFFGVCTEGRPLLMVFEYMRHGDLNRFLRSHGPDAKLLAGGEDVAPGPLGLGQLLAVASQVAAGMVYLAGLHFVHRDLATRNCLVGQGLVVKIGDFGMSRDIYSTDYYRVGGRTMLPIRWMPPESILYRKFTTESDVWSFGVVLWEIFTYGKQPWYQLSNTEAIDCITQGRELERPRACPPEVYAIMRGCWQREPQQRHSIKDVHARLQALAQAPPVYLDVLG

Take `O=C(Nc1ccc2[nH]nc(-c3ccc4[nH]ccc4c3)c2c1)c1c(Cl)cccc1Cl`: the result with Mus musculus [1] and in the assay with Mus musculus [2] was Active. Further, the inhibition entry in assay [3], in assay [4], in [5], in assay [6], in assay [7] and in assay [8] was “inactive” in each case. Also, the inhibition entry in [9], in [10], in [11], in assay [12], in assay [13] and in assay [14] was “inactive” in each case. For the same compound, the inhibition entry in assay [15], in [16], in [17], in [18], in [19] and in assay [20] was “inactive” each time. For the same compound, the inhibition result in assay [21] was “inactive”.

These data come from ChEMBL document CHEMBL4304739, “Discovery of 3-(Indol-5-yl)-indazole Derivatives as Novel Myeloid Differentiation Protein 2/Toll-like Receptor 4 Antagonists for Treatment of Acute Lung Injury” (J Med Chem, 2019).
